High-throughput results as filed in PubChem BioAssay.
Compounds with a hit are over-represented: about 2.5% of the library has one in this group of screens.
NTR1 agonist: activates human neurotensin receptor 1; P30989; NTR1-U2OS beta-arrestin-GFP spot imaging, agonist mode; activation, % at 20 µM; hit rate 0.17% among 330,000; AID 493036;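 active means activation at or above 40% of the spot to cytoplasm intensity ratio, with at least 20 cells analyzed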;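 further: 0% = DMSO without peptide and 100% = 100 nM NTR1 peptide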
Target sequence (P30989 whole entry, looked up): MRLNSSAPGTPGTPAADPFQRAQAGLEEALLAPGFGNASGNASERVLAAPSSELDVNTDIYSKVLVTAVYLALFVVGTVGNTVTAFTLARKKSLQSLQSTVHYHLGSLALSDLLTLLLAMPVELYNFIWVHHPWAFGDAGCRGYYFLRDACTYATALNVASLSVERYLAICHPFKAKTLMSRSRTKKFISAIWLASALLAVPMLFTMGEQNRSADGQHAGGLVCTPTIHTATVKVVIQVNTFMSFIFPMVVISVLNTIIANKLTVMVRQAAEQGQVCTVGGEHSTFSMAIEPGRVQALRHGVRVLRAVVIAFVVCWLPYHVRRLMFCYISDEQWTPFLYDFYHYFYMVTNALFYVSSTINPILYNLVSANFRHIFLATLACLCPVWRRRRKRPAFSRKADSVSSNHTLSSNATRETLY
MC4R antagonist: blocks human MC4R cAMP signaling. P32245. MC4R-expressing cells, MTII-stimulated cAMP, LANCE TR-FRET. inhibition, % at 6.5 µM. hit rate 0.48% among 360,000. AID 540295;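 active means inhibition above its plate's cutoff, the mean of tested wells on that plate plus 3 SD, cut at about 29% in these data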;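 further: 0% = Melanotan II alone and 100% = Melanotan II plus saturating MCL0020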
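Assay system: human MC4R-expressing U2OS cells; reagent: Melanotan II stimulation of cells; dosing: 6.5 µM single dose; timing: compound 30 min, challenge 1 h, detection 1 h; signal: TR-FRET cAMP assay; replicates: one well per compound, no replicates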
PG9 Ab binder: binds the HIV-1 gp120 antibody PG9. TR-FRET gp120-PG9 antibody binding. inhibition, % at 6.7 µM. hit rate 0.43% among 360,000. AID 624416; in the data active means inhibition above about 8.5%
MC4R barr agon: agonists of human melanocortin 4 receptor (MC4R) beta-arrestin. U2OS MC4R beta-arrestin complementation, luminescence; percent of melanotan II response, DMSO zero. AID 540308. activation, % at 8.9 µM. hit rate 0.98% among 360,000;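 active means activation above a per-plate cutoff, the mean activation of sample wells on that plate plus 3 SD, cut at about 8% in these data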
NR1D1 modulator: modulators of human Rev-erb alpha DNA binding; P20393; Rev-erbα–FITC-DNA binding, fluorescence polarization, 90 min; activity, % at 10 µM; hit rate 0.79% among 370,000;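 active means activity above about 14%, limit read from the data; passing the limit was not always enough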;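 further: 0% = DMSO wells with 35 nM protein and 100% = DMSO wells with 750 nM protein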
MC4R barr ag: human MC4R beta-arrestin agonism confirmation. activation, % at 8.9 µM. U2OS MC4R beta-arrestin recruitment, luminescence; scaled DMSO 0%, Melanotan II 100%. hit rate 31% among 2,400. shares compounds with MC4R barr agon;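 active means mean activation across replicates above the hit cutoff set in the earlier primary screen, cut at about 8% in these data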
MOR DOR agonist: counter-screen for MC4R agonists: agonists of mu-delta opioid heterodimer. shares compounds with MC4R barr agon. U2OS PathHunter beta-arrestin, beta-gal luminescence; percent of deltorphin B response, DMSO zero. activation, % at 9.2 µM. hit rate 5.8% among 2,400. AID 602194;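 active means mean activation across replicates exceeds the hit threshold derived in the earlier primary screen, cut at about 18% in these data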;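 further: 100% = deltorphin B at 0.9 µM final and 0% = DMSO alone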
The depositor's hits bear a star; · = not tested or not shown.

SMILES	NTR1 agonist	MC4R antagonist	PG9 Ab binder	MC4R barr agon	NR1D1 modulator	MC4R barr ag	MOR DOR agonist
Brc1ccccc1Cn1nnc(-c2ccc(N3CCOCC3)cc2)n1	·	·	·	·	-1	·	·
O=C(NCc1ccco1)c1ccc(Cn2c(=O)c3ccccc3n(Cc3ccc(Cl)cc3)c2=O)cc1	-2	0	1	-1	7	·	·
CCOC(=O)C1=CCN(S(=O)(=O)c2cccc(Cl)c2)C1c1cccc(Br)c1 (stereo unspecified)	·	·	-1	·	4	·	·
O=C(CCCOC(=O)c1ccc(O)cc1O)c1ccc(Br)cc1	7	5	0	10*	8	8.7*	7
Cc1ccc(-n2c(SCC(=O)O)nc3sc4c(c3c2=O)CCCC4)cc1	-1	9	1	2	-1	·	·
COc1ccc(/C=N\NC(=O)c2cc(OCC(F)(F)F)ccc2OCC(F)(F)F)cc1	2	-1	-2	11*	3	6	7
CCCCNC(=O)C[C@H]1C[C@@]2(C(=O)OC)C(=C[C@H](C3CCCC3)O[C@@H]2C)N(CCc2ccc(OC)c(OC)c2)C1=O	·	·	·	·	3	·	·
O=C1NC[C@@H](Cc2cccc3ccccc23)N(CCc2cc(C(F)(F)F)cc(C(F)(F)F)c2)C1=O	7	-1	1	11*	5	9.8*	3
CCC(=O)N1CCN(c2ccc(NC(=O)c3ccccc3)cc2)CC1	0	1	-3	-1	-1	·	·
Cc1ccc(-c2nc3c(C)cc(Br)cn3c2Cc2ccccc2C(F)(F)F)cc1	·	·	0	·	20	·	·
O=C(c1ccc(Cl)cc1)N1CCc2c([nH]c3ccccc23)C1C(F)(F)F (stereo unspecified)	8	17	-1	9.8*	0	1	8
CCC(CC)C(=O)c1c[nH]c(C(=O)NCc2cccs2)c1	2	6	-1	-2	1	·	·
CCOc1ccc(NC(=S)NC(=O)/C=C/c2ccc(OC)c(OC)c2)c([N+](=O)[O-])c1	3	-2	0	17*	-12	12*	9
CCC[C@H]1[C@@H](OC(=O)NC(CC)CC)CC[C@@]23CCCN2C(=O)CCC[C@@H]13	·	·	·	·	1	·	·
COc1cc2nc(SCC(=O)NCc3ccco3)n(Cc3ccc(Cl)cc3)c(=O)c2cc1OC	6	-2	0	13*	-4	-2	11
Cc1ccc(C(=O)c2coc3c2C(=O)C(=O)c2ccccc2-3)cc1	5	-7	-3	16*	3	17*	9
CCOC(=O)Cc1c(C)nc2c(-c3cccc(Br)c3)cnn2c1C	4	21	-2	0	4	·	·
O=C(COc1ccccc1)NCc1ccco1	·	7	1	0	-10	·	·
O=[N+]([O-])c1ccc2c(c1)C(=Nc1ccccc1)c1ccccc1-2	·	-5	4	11*	7	2	4
CC(C)CN(C[C@@H](O)[C@H](Cc1ccccc1)NC(=O)O[C@H]1CO[C@H]2OCC[C@H]21)S(=O)(=O)c1ccc(N)cc1	·	·	·	·	4	·	·
Cc1cccc(Oc2nccc(C(F)(F)F)c2C(=O)Nc2ccc(F)cc2F)c1	1	-10	-1	20*	2	0	5
O=C(Nc1ccn(Cc2c(F)c(F)cc(F)c2F)n1)c1ccc(COc2cc(Cl)ccc2Cl)o1	5	8	1	11*	-6	3	3
COc1ccc(C2/C(=C(/O)c3ccc(F)cc3)C(=O)C(=O)N2CCCN(C)C)cc1 (stereo unspecified)	·	9	-2	0	-1	·	·
O=C1CN(C(=O)C2CCCCC2)C=CN1CCc1ccccc1Br	·	·	·	·	-8	·	·
NC(Cc1ccc(C(F)(F)F)cc1)c1csc(NC(=O)Nc2ccccc2Cl)n1 (stereo unspecified)	·	8	-1	15*	1	19*	9
SMILES	NTR1 agonist	MC4R antagonist	PG9 Ab binder	MC4R barr agon	NR1D1 modulator	MC4R barr ag	MOR DOR agonist
CC1(C)OC(=O)C2=C(CC(CCc3ccccc3)OC2c2cccc(C(F)(F)F)c2)O1 (stereo unspecified)	·	·	2	·	-3	·	·
Cc1ccc(OCc2nnc(SCC(=O)c3ccccc3)n2-c2ccccc2)cc1	11	10	-3	2	-3	·	·
O=C1N/C(=C/c2ccc(N3CCOCC3)o2)C(=O)N1c1ccccc1	·	0	-3	-3	-1	·	·
Cn1c(SCC(=O)Nc2ccc3c(c2)oc2ccccc23)nnc1-c1ccccc1	2	17	3	10*	13	5	4
COCCCNC(=O)c1c[nH]c2ccc(S(=O)(=O)N3CCC4(CC3)OCCO4)cc2c1=O	0	-3	-2	-2	4	·	·
COC(=O)CCCN1C(=O)NC(c2ccc(-c3ccccc3)cc2)C(C(=O)OCc2ccccc2)=C1C (stereo unspecified)	7	6	-1	12*	2	12*	3
Cc1occc1C(=O)Nc1nnc(-c2cccs2)s1	3	9	4	13*	-2	4	10
COc1ccc(C=Nn2c(-c3ccc(F)cc3)n[nH]c2=S)cc1OCc1ccccc1	·	·	·	·	-4	·	·
FC(F)(F)c1cc(-c2cccs2)nc2cc(-c3cccs3)nn12	3	1	0	25*	7	2	4
Fc1ccc(-c2nc3c4ccccc4ccn3c2Cc2cccc(Cl)c2)cc1	·	·	1	·	-1	·	·
Cc1ccc(OC(=O)c2cccc([N+](=O)[O-])c2)c(-n2nc3ccccc3n2)c1	4	8	-2	14*	1	-3	3
O=C(Nc1ccc2c(c1)OCO2)c1cc(-c2ccc(O)cc2)on1	8	-5	1	11*	-3	4	7
CCOc1ccc(/C=N/NC(=O)c2cc3c(OC)cccc3[nH]2)cc1	0	-8	0	11*	-5	3	18*
CCCC(=O)OC12CCCN(C1)/C(=C/c1cccc(N(C)C)c1)C2 (stereo unspecified)	·	·	·	·	2	·	·
C=CCN1C(=O)C2(NNc3ccccc3O2)c2ccccc21 (stereo unspecified)	6	2	0	9.8*	3	10*	5
Cc1ccc(C)c(N2CCN(S(=O)(=O)c3ccc4[nH]c(=O)ccc4c3)CC2)c1	3	3	0	17*	1	8	11
O=C(COc1ccc(C(=S)N2CCOCC2)cc1Cl)Nc1ccccc1Cl	2	12	-1	22*	7	-1	4
Cc1cc(-c2ccccc2)nc(Nc2nc3c(C)cccc3c(=O)[nH]2)n1	·	-10	1	19*	-16	6	3
COc1ccccc1-c1cc(NC=O)c2ncc(-c3cccc(C(C)=O)c3)n2c1	·	-43	-3	9.9*	-4	14*	4
CCOC(=O)c1c(N)sc(C(O)(C(F)(F)F)C(F)(F)F)c1-c1ccc(F)cc1	14	2	1	11*	-2	5	8
CCOC(=O)c1nn(-c2ccc(C)cc2)c(=O)cc1OCC(=O)N1CCN(c2ccccc2)CC1	1	5	0	-1	2	·	·
